Screens: PubChem, several laboratories
Platelet DG rel: inhibitors of platelet dense granule secretion, primary screen, cell-based, MLPCN, human platelets; human platelet-rich plasma, SFLLRN dense granule ATP release, luminescence; inhibition, %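 (compounds screened at 7.5 µM in platelet-rich plasma)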; 0.22% of 300,000 active; AID 1663, 2009;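 active = mean replicate score, as percent of positive control, at or above 50; inconclusive = mean below 50 but at least one replicate at or above 50; inactive = mean and every replicate below 50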
Myeloid diff 2: induction of myeloid progenitor differentiation, primary screen, cell-based, flow cytometry, MLPCN library. calls only at 10 µM. 1% of 360,000 active. AID 624256, 2012. ER-HoxA9 myeloid progenitors, lysozyme-GFP differentiation;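 active = normalized GFP-positive differentiation at or above the plate's own cutoff, the solvent-only control mean plus 3 SD; inconclusive = no clear call, values can overlap the other calls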;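 also: cells exposed to compound for four days before flow analysis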
VLA-4 inh: inhibition in human VLA-4 binding assay, primary screen, VLA-4 allosteric modulator project, MLPCN library, flow cytometry, VLA-4 expressing cells. inhibition, % (about 7 µM as worked out from the volumes in the protocol). ligand binding flow cytometry. AID 2557, 2010. Integrin alpha-4 (Homo sapiens), P13612. 0.2% of 330,000 active; in the data active = inhibition above about 50%
SENP1 inh: human SENP1 catalytic domain inhibitors, primary screen, biochemical, FRET, uHTS. Sentrin-specific protease 1 (Homo sapiens), Q9P0U3. recombinant SENP1 catalytic domain, CyPet-SUMO1-YPet FRET cleavage. inhibition, % at 10 µM. 0.21% of 360,000 active;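 active = inhibition at least 30% at 10 µM, raw YFP signal under a set limit, fluorescence ratio 0.5 to 1.5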;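 also: 0% = enzyme with DMSO and 100% = no enzyme wells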
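system = hSENP1 catalytic domain, recombinant | reagent = SFCypet-SUMO1-SFYpet substrate at 25 nM | doses = one dose per compound, 10 µM, 0.5% DMSO | incubation = enzyme reaction for 50 min at room temperature, dark | measured by = FRET, CFP and YFP emission | controls = no-enzyme low, enzyme-DMSO high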
Active calls of the source: *; i = inactive; ? = inconclusive; . = no result given; + = active, no number. Rows were chosen to be rich in hits. Some 1.5% of all compounds tested hit in one or more screens of this group.

SMILES	Platelet DG rel	Myeloid diff 2	VLA-4 inh	SENP1 inh
[O-]/[N+](=C/c1ccc(F)cc1)c1ccc(Cl)cc1	57.2*	i	7.8	1.5
OCCN(Cc1ccccc1)Cc1ccccc1O	-2.3	i	16.8	1.7
O=C(NCC(c1cccs1)N1CCc2ccccc21)c1ccccc1 (stereo not given)	6.0	+	6.7	-1.6
CC(=O)c1cccc(N(C(=O)Cn2nnc3ccccc32)C(C(=O)NCC2CCCO2)c2ccc(N3CCOCC3)cc2)c1 (stereo not given)	-0.2	i	10.7	2.8
CC(C)(C)OC(=O)N1CCC(Cc2cc(-c3cccnc3)no2)(C(=O)O)CC1	1.3	+	.	2.1
COc1ccccc1C(=O)NCCC(=O)NCCCSc1ccccc1	4.9	.	3.7	-1.2
O=C(COC(=O)/C=C/c1cn(-c2ccccc2)nc1-c1ccc2c(c1)OCCO2)NC1CCS(=O)(=O)C1 (stereo not given)	52.5*	i	-5.7	1.5
Cc1ccc2cc([N+](=O)[O-])ccc2n1	-0.4	i	14.7	1.1
CCC(C)[C@H](NC(=O)NCCCn1ccnc1)C(=O)OC (stereo not given in full)	-2.8	i	1.6	2.3
CSCC[C@H](NC(=O)Nc1cccc(C(F)(F)F)c1)C(=O)O	-5.1	i	-11.9	2.4
CCOC(=O)N1CCN(CCC(=O)Nc2cc(C)ccc2C)CC1	-5.3	i	9.3	3.1
CC(C)OC(=O)C(C(=O)C(F)(F)F)c1cc(NS(=O)(=O)c2ccc3ccccc3c2)c2ccccc2c1O (stereo not given)	-0.5	+	-6.3	4.5
OCC1OC(n2cnc3c(NC4CCCC4)ncnc32)C(O)C1O (stereo not given)	81.5*	i	0.1	-0.9
Cc1noc(C)c1C(=O)N1CCC2(CC1)Oc1ccc(F)cc1C(=O)C21CC(c2ccc(Cl)cc2)=NO1 (stereo not given)	3.1	+	-10.2	3.0
CN(C)CCN(Cc1ccccc1)S(=O)(=O)c1ccc(-c2ccc(=O)[nH]n2)s1	51.3*	i	19.1	1.7
Cc1c(CC(=O)N2CCC(C(N)=O)CC2)c(=O)oc2cc3c(cc12)CCC1(CCCCC1)O3	1.9	i	35.5	0.4
COc1cc(CNCCNC(=O)c2cccs2)cc(OC)c1OC	-1.8	i	22.4	3.2
O=[N+]([O-])c1ccc(/C=C/C2=NN(c3ccccc3)C(c3ccco3)C2)o1 (stereo not given)	6.6	+	.	-32.5
Cn1nc(-c2ccc(Cl)cc2)c2cc(C(=O)N3CCN(c4ccccn4)CC3)sc21	-19.0	+	25.4	4.9
O=[N+]([O-])c1ccc(Nc2c3ccccc3nc3ccccc23)cc1	-0.4	i	.	-81.9
Clc1ccc(CSc2ccc(-c3cccnc3)nn2)cc1	-0.8	+	-6.8	0.0
CCOc1ccc(S(=O)(=O)n2cc(F)c(=O)[nH]c2=O)cc1	2.8	+	8.7	1.2
Cc1ccc(S(=O)(=O)Nc2ccc3c(c2)C(=O)N([C@H](C)CO)C[C@H](C)[C@@H](CN(C)C(=O)Nc2ccc(C(F)(F)F)cc2)O3)cc1	.	+	23.5	-0.6
COc1ccccc1C1CC(=O)Nc2cc(C)c(C)cc21 (stereo not given)	16.4	i	5.9	0.0
Oc1ccc(/C=N/Nc2cccc(Cl)n2)c(O)c1	50.3*	i	1.8	0.3
SMILES	Platelet DG rel	Myeloid diff 2	VLA-4 inh	SENP1 inh
O=C(c1cc(F)ccc1F)N1CCC(N2CCC(C(=O)N3CCCC3)CC2)CC1	5.7	+	-5.5	-23.9
COC1CCN(C(=O)c2ccc3oc(C(C)C)nc3c2)CC1	-4.0	i	21.1	2.8
CC1(c2ccccc2)NC(=O)N(CC(=O)N2CCN(S(=O)(=O)c3ccccc3[N+](=O)[O-])CC2)C1=O (stereo not given)	57.0*	i	6.2	1.0
Cc1noc(C)c1C(=O)OCC(=O)Nc1ccc(S(N)(=O)=O)cc1	.	i	12.1	-2.6
COc1ccc(OC)c(/C=C2\SC(=S)N(NS(=O)(=O)c3ccc(C)cc3)C2=O)c1	3.0	i	4.5	16.7
COc1ccccc1CNC(=O)C(CCSC)NS(=O)(=O)c1ccc2c(c1)oc(=O)n2C (stereo not given)	-0.3	i	0.0	-0.1
COc1ccc(NC(=O)c2ccc(C)o2)c([N+](=O)[O-])c1	4.9	i	-3.6	3.1
CCCCCCCCNC(=O)/C(C#N)=C/c1ccc2c(c1)OCCO2	4.3	i	4.1	-2.3
c1ccc(-c2c[n+]3c(n2-c2ccccc2)CCC3)cc1	-1.7	+	21.5	-1.3
COc1ccccc1OCC(=O)Nc1sc2c(c1C(=O)NCC1CCCO1)CCC2 (stereo not given)	17.2	+	-10.3	-12.1
CC1CN(C(=O)/C=C/c2ccccc2Cl)CC(C)O1 (stereo not given)	-2.1	i	7.0	-0.2
CCOC(=O)c1ccccc1NS(=O)(=O)c1ccc(OCC)cc1	1.4	+	-7.5	3.5
Cc1cc(C)n2nc(-c3ccsc3-n3c(C)ccc3C)cc2n1	-0.7	+	-124.2	-11.5
CC(=O)Nc1nc(COc2ccccc2)cs1	4.7	i	0.1	0.7
O=C(Nc1cccc(C(F)(F)F)c1)c1csc([C@@H]2C[C@H](O)[C@@H](CO)O2)n1	.	i	.	-4.9
Cc1ncc([N+](=O)[O-])n1CC(=O)N/N=C/c1ccc(F)cc1	-5.6	+	-6.8	-0.7
Cn1c(CNc2ccccc2O)nc2ccccc21	2.8	+	4.0	1.6
C[C@@H]1CCCCO[C@@H](CN(C)S(=O)(=O)c2ccccc2)[C@@H](C)CN([C@H](C)CO)C(=O)c2cc(N(C)C)ccc2O1	.	i	.	-1.0
COc1ccc(C(C(=O)NC2CCCC2)N(Cc2cccnc2)C(=O)c2snc(C(N)=O)c2N)cc1OC (stereo not given)	9.0	i	0.8	1.8
O=C(O)/C=C/c1cccc(NC(=O)c2ccccc2)c1	64.0*	i	-0.9	1.0
COC(=O)c1ccc(C2SCC(=O)N2Cc2ccccc2)cc1 (stereo not given)	0.3	i	5.0	1.7
Nc1ncnc2c1ncn2[C@@H]1O[C@H](CNC(=O)[C@@H]2C[C@H](F)CN2)[C@@H](O)[C@H]1O	.	.	.	2.4
c1ccc(Cc2cc[n+](Cc3ccccn3)cc2)cc1	5.3	+	3.9	0.7
Cc1cccc(NC(=O)C(C)SCc2nc3sc4c(c3c(=O)[nH]2)CCCC4)n1 (stereo not given)	-6.6	+	-9.0	11.6
CN(C)C(CNC(=O)c1ccco1)c1cccs1 (stereo not given)	-0.9	i	1.8	-8.7
SMILES	Platelet DG rel	Myeloid diff 2	VLA-4 inh	SENP1 inh
Cc1nn(CC(=O)Nc2ccccc2)c(=O)c2ccccc12	-1.1	i	9.5	1.0
CCCC1=[N+](CC(=O)c2ccc(C)cc2)CCn2cccc21	11.0	+	-1.3	5.6
Cc1ccc(CSc2nncn2-c2ccccn2)cc1	0.7	i	7.0	-1.1
CC(=O)NC(=S)Nc1cccc2ccc(C)nc12	17.7	i	13.8	-0.4
Cn1cnnc1SCC(C)(C)NS(=O)(=O)c1ccc(Cl)cc1	-10.6	i	2.4	1.2
O=C(Nc1nc(-c2ccccn2)cs1)c1cc(S(=O)(=O)N2CCOCC2)ccc1F	.	+	-23.8	-15.7
CC1=C(C(=O)N(C(C)C)C(C)C)CC(CC(=O)NC(c2ccccc2)c2ccccc2)C(=O)N1Cc1ccc(C(C)(C)C)cc1 (stereo not given)	.	+	.	2.3
CCOC(=O)C1=C(C)N=c2sc(=Cc3cc(Cl)c(OCC(=O)O)c(OC)c3)c(=O)n2C1c1ccccc1Cl (stereo not given)	.	+	.	-28.8
